The data set concerns MS2 coat protein. Description: apparent Kd, MS2 coat protein; higher = weaker binding; RNA-MaP array; FMN 200 µM where present. Put shortly:
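The titrant was SNAP-549-labelled MS2 coat protein, run from 0.7 or 1.5 nM in doubling steps to 3 µM. It was applied to designs transcribed by stalled E. coli RNA polymerase on Illumina sequencing-chip clusters, without ligand first and then with constant ligand, in 100 mM Tris-HCl pH 7.5, 80 mM KCl, 4 mM MgCl2, BSA, DTT, yeast tRNA and Tween-20. The apparent Kd is the median of filtered per-cluster binding-curve fits, with green signal normalised to red-channel RNA signal and control-cluster median Fmax.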

Setting [1] is: designed as: OFF switch for flavin mononucleotide, no ligand.
[2] abbreviates: ligand present: flavin mononucleotide, designed as: OFF switch for flavin mononucleotide.
Where [3] appears, read: designed as: ON switch for flavin mononucleotide, no ligand.
The mark [4] stands for this setting: ligand present: flavin mononucleotide, designed as: ON switch for flavin mononucleotide.

“CAGUUUUGAGGAUAUCCAUCCUCCUACAUGAGGAUCACCCAUGUUUCCCUCUGGGUUUUCGGAGAAGGCAGUUAUU”: the apparent Kd (as a rule, a dissociation constant that holds for the conditions of the assay) under setting [1] was determined as 326 nM and the “apparent Kd” value under setting [2] came to 283 nM.
On the same counts, the results for “CAAUUUAUAACAGGAUAUAUAAUACAAUGGUUAAUAGAAGGGUUUAAUACAUGAGGAUCACCCAUGUCAUGUGUCAUAAUUACC” are 23 nM and 17.1 nM.
Consider “GUGCCGUUGGCUCGACGACCGCUGCAGGAUAUCACAUGAGGAUCACCCAUGUGACUCUGCCCAUGUGAGAAGGGCGGCUGUGUG”, for which the “apparent Kd” value is, setting by setting: under setting [1], 18.9 nM; under setting [2], 34.7 nM.
Take “GCGUCAGUUUCACAUGUAAUACAUGAGGAUCACCCAUGUUACUAGGAUAUGUAUUAGAAUUAUCAACAGAAGGAGUAAUGACGC”: the “apparent Kd” value was found to be 11.1 nM under setting [1] and 12.8 nM under setting [2].
In the same order, the values of “GGAAAUCAUGUAGGAUAUGCAUGGCGAAGCUACGCAGAAGGACAUGAGGAUCACCCAUGUUAAAGCUACCGAGUUCGGUGGCAA” are 180 nM and 148 nM.
“CUAUUUAGUGCCUCAUGUACAUGAGGAUCACCCAUGUUAACUUAGGAUAUAUUUAUAUUGAUAGAGUAGAAGGAAGUACUAUUG”: the “apparent Kd” value by setting is: under setting [1], 70.2 nM; under setting [2], 61 nM.
As for “AAAUCAGCAGGAUAUACGAUGUUAUGCUAGAUAGCGGGACCACAUGAGGAUCACCCAUGUAGAAGGGCUAGAUA”, the “apparent Kd” value is 35 nM under setting [1] and 30.8 nM under setting [2].
Turning to “GUCAGCUCGUGAGGAUAUACAACACUGCUUCGGCAGUGUAUUAAGAGCACAUGAGGAUCACCCAUGUAGAAGGCACGAGCUGAU”, the “apparent Kd” value came to 5.58 nM under setting [1] and 7.61 nM under setting [2].
“ACGGCACAUGAGGAUCACCCAUGUGCCGAGAGGCGAGGAUAUCGAAAAAAAAAAAAAAAACGAGAAGGCGCGAGAA”: the “apparent Kd” value runs as follows: under setting [3], 16.5 nM; under setting [4], 14.4 nM.
With “CAACAGUCAGGAUAUGCAAAAAAAACGCAACGCAAAAAAAAGCAGAAGGGACAUGAGGAUCACCCAUGUUGUCG”, the “apparent Kd” value reads like this: under setting [1], 30.2 nM; under setting [2], 26.3 nM.
For “GGUUGGCGAGGAUAUACAUGAGGAUCACCCAUGUGGUCCUGUGGCUGAUCUUGCCUUUGUAGAAGGCGCGGGUC”, the “apparent Kd” value reads like this: under setting [1], 49.4 nM; under setting [2], 45.3 nM.
Take “AGUCCUGAUGUUAGGAUAUGCAACUAGCCAUUGUAGCAGAAGGAACAUGAGGAUCACCCAUGUACAAAGACCCA”: the “apparent Kd” value under setting [1] came out at 30.1 nM and the “apparent Kd” value under setting [2] was 55.4 nM.
On the same counts, the results for “CGCAACUCUUCACAUGUAAACAUGAGGAUCACCCAUGUAUUGAGAAGGAGGAAGAAGAGAGAUUCCUAGGAUAUCAGAGUUGCG” are 6.42 nM and 5.84 nM.
As for “GAAUAAUUGAUCCAUUUUUAAAACAUGAGGAUCACCCAUGUGCAGGAUAUCGUGUGAGUUAAAUACGAGAAGGGCAAGAACUGU”, the “apparent Kd” value turned out to be 201 nM under setting [1] and 214 nM under setting [2].
Regarding “GAGUAGAUAGCAGGAUAUCUAUUUCCUACAUGAGGAUCACCCAUGUAGAUGAUCACCCAUGUAAAGGAGAAGGGCUAUCUAUUC”, the “apparent Kd” value runs as follows: under setting [3], 355 nM; under setting [4], 160 nM.
Turning to “GGGUACAUCGGAGGAUAUCAUGUAAAUACAUGAGGAUCACCCAUGUCGAUGGAGACAUCGGAGAUUGAGAAGGCCGAUGUGCCG”, the “apparent Kd” value was 145 nM under setting [3] and 9.5 nM under setting [4].
With “GCAUUGUAAGGAUAUACGUGCAAAGUUUUCGCUGUAAGUCGACAUGAGGAUCACCCAUGUAGAAGGUAUAUGGU”, the “apparent Kd” value runs as follows: under setting [1], 24 nM; under setting [2], 24.1 nM.
For the sequence “AUUUCAAUUGUUUACAUGAGGAUCACCCAUGUCAUAAGUCAUGAGGAUAUGGUAUUGUAGUUAUUCCAGAAGGCAUAUAGCUUA”, the “apparent Kd” value under setting [3] amounted to 38.5 nM and the “apparent Kd” value under setting [4] amounted to 14.4 nM.
“CUCUUGUAAGGAUAUGACUACAUAAAAAAAAAAAAAUGUAGUCAGAAGGUACAUGAGGAUCACCCAUGUACAAA”: the “apparent Kd” value under setting [1] is 22.7 nM and the “apparent Kd” value under setting [2] worked out at 25.6 nM.
On the same counts, the results for “AGAAAGGUAGGAUAUACGAAAAAAAAGGGUAGAAAAAAAACACAUGAGGAUCACCCAUGUAGAAGGACCAAAGA” are 28.9 nM and 96.6 nM.
For “ACAUGAGGAUCACCCAUGUUCACAUAGGAUAUUGAUUUUAUUGGUUUUAGAAUAGUUAUUAAGCUCAAGAAGGAUGCCAGUUGU”, the “apparent Kd” value runs as follows: under setting [3], 12.4 nM; under setting [4], 9.97 nM.
Turning to “UGUCCAUAGCAGAAGGACAUAAAUAACCAUGAAAACAUGAGGAUCACCCAUGUAGGAUAUGCUAUGGACUAAGAGCGAAAGCUC”, the “apparent Kd” value came to 5.38 nM under setting [1] and 17.8 nM under setting [2].
In the same order, the values of “UGUGGUGGUCAGGAUAUAAAUUGCGCCUGACGCUUAGAAGGGACUACAUGAGGAUCACCCAUGUGAGAGCUUCA” are 16.4 nM and 15.9 nM.
In the same order, the values of “AAUUUAAAGGGAGGAUAUACAUGAGGAUCACCCAUGUAAUAAUAUGAUAUUUUUUUUGUAUGAGUGUAGAAGGCCCAAAUAAAA” are 51.6 nM and 61 nM.
In the same order, the values of “CUGUGUCCGCAGGAUAUGUUAUCCUGAAGGAUCACAGAAGGGCGGACAUGAGGAUCACCCAUGUGAGCCAAAGA” are 16.2 nM and 17.3 nM.
For the sequence “UAUAUAUAGUAAGGAUAUGUAUUAAUUUUUUAAACAGAAGGUACUGACAUGAGGAUCACCCAUGUUUUAGUGUGGGCAUGUAGA”, the “apparent Kd” value came out at 78.8 nM under setting [1] and 131 nM under setting [2].
On the same counts, the results for “UGAUAGGACAGAGGAUAUACGUGCUAGAGAUACUAGCAAAGUUUCCUGACAUGAGGAUCACCCAUGUAGAAGGCUGUCCUAUCU” are 6.56 nM and 20.9 nM.
Regarding “GACGCGCUCACAGGAUAUAGAUCCUCAGUGGCUCUAGAAGGGUGAACGUGCCCGAACGGGACAUGAGGAUCACCCAUGUAAUAA”, the “apparent Kd” value under setting [3] came out at 34.9 nM and the “apparent Kd” value under setting [4] turned out to be 13.2 nM.
On the same counts, the results for “UUCAAGUUGCGAGGAUAUCGUGUUAACAUGAGGAUCACCCAUGUAAAGGUUUAUUAAAUAAUCUUCGAGAAGGCGCUUAAUGUA” are 24.1 nM and 20.8 nM.
On the same counts, the results for “CUCACGUUAGUAGGAUAUCCGACAUGAGGAUCACCCAUGUCACUACGCCUCAAGGGAAGGUGUAAGGAGAAGGGCUGAUAAAUA” are 178 nM and 88.3 nM.
Turning to “AAGAUGCGGGUAGGAUAUGGAGAGAAAGAAAGACCAGAAGGACUGGUCACACAACAUGAGGAUCACCCAUGUGUGUGUUGCGAA”, the “apparent Kd” value is 11.8 nM under setting [1] and 8.91 nM under setting [2].
For “GCGUGAAAUGUAGGAUAUGACACAGGAAACUGGUCAGAAGGACAUGAGGAUCACCCAUGUAAAAUGUUCAAGAAUAACACAUGC”, the “apparent Kd” value by setting is: under setting [1], 30.3 nM; under setting [2], 87 nM.
In the same order, the values of “GGUUGGCGAGGAUAUACAUGAGGAUCACCCAUGUGGUCCUGCGAUGGUGUCGCCCUUUGUAGAAGGCGCGGGUC” are 45 nM and 42.5 nM.
On the same counts, the results for “UAGAGUCGCGUCAGGAUAUACCACUUAACCCAGUAGUAGAAGGGACAUGAGGAUCACCCAUGUCGGUGUUAGCC” are 23.2 nM and 26.2 nM.
As for “GUGGUCAGACAUGAGGAUCACCCAUGUGGAAUAAAUAAGGUUUAGGAUAUGGAAUAUAGGAUAUACCAGAAGGAAGGGUUGGUG”, the “apparent Kd” value reads like this: under setting [3], 125 nM; under setting [4], 135 nM.
On the same counts, the results for “UUUUUUUUUAGAGGAUAUAUUGUGUGUUAUAUAAUAGAAGGCUAAACAAACAUGAGGAUCACCCAUGUUGUCCAUGUCGUCGGC” are 15.3 nM and 20.7 nM.

(Values after the EternaBench riboswitch data.)
